Runt-CBFb FRET – inhibitors of RUNX1 Runt–CBFb binding, primary screen, biochemical, FRET, Cerulean-Runt, Venus-CBFb, uHTS; Cerulean-Runt/Venus-CBFb FRET ratio 530/480, 1 h; 220,000 tested, 0.46% active; inhibition, % at 20 µM;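 active means inhibition over about 50% at 20 µM in the single-dose screen, limit read from the data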;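 further: 0% = DMSO wells and 100% = excess unlabeled CBFb competitor control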
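test system = Cerulean-Runt domain fusion protein, energy donor | probe or stimulus = Venus-CBFb binding partner, 100 nM | incubation = two 1 h room-temperature incubations shielded from light | detection = fluorescence energy transfer, 422 nm excitation, 530/480 nm emission | measure = loss of energy transfer signal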
Hck-Nef inh – inhibitors of Nef-activated human Hck kinase, primary screen, biochemical, Z-Lyte FRET, 384-well, Hck-YEEI; Tyrosine-protein kinase HCK (Homo sapiens), P08631; Recombinant Hck-YEEI plus Nef, Z-Lyte FRET kinase assay; inhibition, % at 20 µM; 220,000 tested, 0.68% active;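 active means Hck-Nef kinase inhibition above about 50%, limit read from the data; inactive means inhibition below that limit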;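 further: 0% = DMSO with Hck plus Nef and 100% = Hck alone without Nef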
Runt-SMMHC FRET – inhibitors of RUNX1 Runt–CBFb-SMMHC binding, primary screen, biochemical, FRET, Cerulean-Runt, Venus-CBFb-SMMHC, uHTS | Runt-related transcription factor 1 (Homo sapiens) + Core-binding factor subunit beta … | Cerulean-Runt/Venus-CBFb-SMMHC FRET ratio 530/480, 1 h | inhibition, % at 20 µM | 220,000 tested, 0.74% active;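 active means mean inhibition across duplicate retests at 20 µM reaching about 50%, limit read from the data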;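 further: 0% = DMSO wells and 100% = wells with excess untagged CBFb-SMMHC; inhibitors lower the FRET ratio by blocking Runt binding to CBFb-SMMHC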
Pemphigus Ab inh – inhibitors of pemphigus antibody binding to DSG3, primary screen, biochemical, bead-based, flow cytometry, scFv-GFP; 310,000 tested, 0.48% active; binding (percent of control), % at 10 µM; AID 588358, 2011; Desmoglein-3 (Homo sapiens), P32926; DSG3-coupled beads, scFv-anti-DSG3-GFP binding; active compounds read low;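 active means binding more than 3 SD below its plate's average and above zero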;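 further: hits lower antibody fragment binding to DSG3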
p-CIP stab down – p/CIP-EGFP fusion destabilizers, primary screen, fluorescence, F442A cells. Q05BA5. 16 h. decrease of EGFP signal, % at 10 µM. 290,000 tested, 0.01% active. AID 1984, 2009;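 active means EGFP signal decrease of at least 30% at 10 µM or well 3 SD below plate mean, unless failing retest; inactive means the rest, including hits failing retest or dose response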
RanGTP-Impb inh – inhibitors of RanGTP-importin-beta interaction, primary screen, biochemical, FRET, CFP-Ran, YFP-importin-beta, homogeneous. inhibition, % (no concentration beside the values). 300,000 tested, 1.1% active. cell-free CFP-Ran/YFP-importin-beta FRET ratio. AID 2216, 2009;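 active means more than half of the replicate wells show a fall in the fluorescence ratio signal beyond about 16%, limit read from the data, passing the limit was not always enough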;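 further: 0% = DMSO wells and 100% = Ran loaded with GDP instead of GTP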
The depositor's hits bear a star; u = inconclusive; x = not tested or not shown. Shown are actives, neighbours in structure and some others; about 2.1% of the full set was active somewhere.

SMILES	Runt-CBFb FRET	Hck-Nef inh	Runt-SMMHC FRET	Pemphigus Ab inh	p-CIP stab down	RanGTP-Impb inh
CCc1ccc(N(C(=O)c2snc(C(N)=O)c2N)C(C(=O)NC2CCCC2)c2ccco2)cc1 (configuration not stated)	x	x	x	93	1	5
CC1CN=C(NC(=O)c2cccc([N+](=O)[O-])c2)S1 (configuration not stated)	x	x	x	107	8	-3
Cc1cccc2cc3c(NC(=O)C(C)C)nn(C)c3nc12	14	21	22	108	1	47*
CN(C)c1nc(-c2ccccc2)c2cc(Cl)ccc2n1	x	x	x	u	6	21*
Cc1ccc(CN2CCN(/N=C/c3ccc(C(=O)O)cc3)CC2)cc1	5	2	-5	82	-19	-1
Cc1ccc(N2C3=C(C(=O)CC(C)(C)C3)C(c3cn(C)nc3C)C3=C2CC(C)(C)CC3=O)cc1	x	x	x	147	x	26*
Cc1ccc(OS(=O)(=O)c2c(C)nn(C)c2Cl)c(C)c1	x	x	x	105	-8	-1
COC(=O)c1ccc(NC(=O)CNc2ccccc2)cc1	-1	-5	0	113	1	2
CCC1CCCCN1C(=O)c1ccc(OC2CCN(C(=O)CCOC)CC2)cc1 (configuration not stated)	x	x	x	x	-4	-1
O=C(N=C1SC2CS(=O)(=O)CC2N1Cc1ccccc1Cl)C1CC1 (configuration not stated)	x	x	x	102	-3	3
Cc1ccccc1NC(=O)CN1C(=O)NC2(CCCCCCC2)C1=O	x	x	x	105	x	x
CC(=O)C[C@H](O)CC(=O)[C@@H]1OC(=O)CCCCC/C=C/Cc2ccccc21	x	x	x	100	x	x
CC(C)(C)OC(=O)NCC(=O)Oc1cc2oc(=O)cc(-c3ccccc3)c2cc1Cl	3	1	81*	102	2	0
Cc1ccc2nc3c(cc(C#N)c(=O)n3CCN3CCOCC3)c(=O)n2c1	146*	x	63*	x	-3	x
O=c1cc(NCc2ccccc2)nc2n1CCCS2	-4	3	1	103	2	20*
CCN(CC)c1ccc(/C=C(\C#N)C(N)=O)cc1	29	20	63*	103	-2	x
COC(=O)C1=CNC=C(C(=O)OC)C1c1ccc(C(=O)OC)cc1	28	24	71*	100	-8	6
CN1CCc2c(sc3c2C(=O)NC(c2ccc(-c4ccc(Cl)cc4)o2)N3)C1 (configuration not stated)	114*	18	33	100	-5	90*
Cc1cccc(-n2c3nc(=O)[nH]c(=O)c-3cc3cc([N+](=O)[O-])ccc32)c1	21	7	55*	111	3	2
COc1ccc(C(=O)Nc2ccc(N3CCCC3)cc2)cc1	12	-2	5	147	1	-1
Nc1c(C(=O)NCc2ccc3c(c2)OCO3)c2nc3ccccc3nc2n1CCCN1CCOCC1	22	42	81*	116	-2	61*
Cc1cc(Cn2nc(C(=O)NCc3cccc(C(F)(F)F)c3)cc2-c2ccccc2)on1	x	x	x	101	x	x
COc1ccc(CCC(=O)Nc2ccc(S(=O)(=O)N3CCCC3)cc2)cc1OC	x	x	x	101	x	x
O=C(O)c1ccc(-n2ncc3c2/C(=C/c2cccc([N+](=O)[O-])c2)CC3)cc1	-1	42	-8	91	-8	5
Cc1cccn2c(=O)c3cc(C(=O)NCCN4CCOCC4)c(=N)n(CCCN4CCOCC4)c3nc12	x	x	x	x	-4	131*
COc1ccc(C(=O)CSc2nnc(-c3cc4ccccc4cc3O)n2Cc2ccco2)cc1	20	1	6	89	-10	-4

Source: PubChem BioAssay
